ChEMBL document CHEMBL1255453, “Affinity of ceftaroline and other beta-lactams for penicillin-binding proteins from Staphylococcus aureus and Streptococcus pneumoniae” (Antimicrob Agents Chemother, 2010)
pIC50: −log10 of the molar value. In brackets after ≈: the same amount, converted by molar mass.

What was measured:
[1] = target: T1, Penicillin-binding protein 1A (Streptococcus pneumoniae serotype 4 (strain ATCC BAA-334 / TIGR4), UniProt Q04707); assay: Binding affinity to penicillin-resistant Streptococcus pneumoniae 24 PBP1A by competitive binding assay
T1 sequence (Q04707 whole entry): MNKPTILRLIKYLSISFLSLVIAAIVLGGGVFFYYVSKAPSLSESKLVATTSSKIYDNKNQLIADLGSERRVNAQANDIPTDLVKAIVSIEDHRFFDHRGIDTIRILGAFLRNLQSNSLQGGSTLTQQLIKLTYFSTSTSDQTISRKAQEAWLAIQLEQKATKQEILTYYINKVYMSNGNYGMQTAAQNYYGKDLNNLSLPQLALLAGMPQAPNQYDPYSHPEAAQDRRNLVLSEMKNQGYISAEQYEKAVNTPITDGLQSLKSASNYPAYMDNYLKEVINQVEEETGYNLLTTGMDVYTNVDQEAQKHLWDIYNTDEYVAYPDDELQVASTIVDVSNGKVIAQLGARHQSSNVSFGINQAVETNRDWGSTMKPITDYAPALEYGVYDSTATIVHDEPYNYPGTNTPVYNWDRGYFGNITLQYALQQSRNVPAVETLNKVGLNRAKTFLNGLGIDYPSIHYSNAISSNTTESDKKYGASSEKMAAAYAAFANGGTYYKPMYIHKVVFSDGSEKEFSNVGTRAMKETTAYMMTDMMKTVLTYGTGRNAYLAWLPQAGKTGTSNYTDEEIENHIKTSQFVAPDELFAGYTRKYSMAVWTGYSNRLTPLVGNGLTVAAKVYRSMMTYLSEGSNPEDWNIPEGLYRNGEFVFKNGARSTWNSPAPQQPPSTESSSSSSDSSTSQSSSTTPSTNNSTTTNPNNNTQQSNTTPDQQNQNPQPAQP
Procedure, shortened: (§1)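 Whole pneumococcal cells grown to OD600 0.3 in Todd-Hewitt broth with 0.5% yeast extract, resuspended in 50 mM NaPO4 pH 7.0. Cells (10^8–5 × 10^8 CFU/ml) incubated with β-lactam 10 min at 37°C, then Bocillin FL 10 μg/ml, 15 min at 37°C. SDS-PAGE, 520 nm fluorescence; IC50 = 50% inhibition of Bocillin FL binding; 2 experiments.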

[2] = target: T1, Penicillin-binding protein 1A; assay: Binding affinity to penicillin-resistant Streptococcus pneumoniae 2527 PBP1A by competitive binding assay
Procedure, shortened: (§2)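 Whole pneumococcal cells were grown to OD600 0.3 in Todd-Hewitt broth plus 0.5% yeast extract, then resuspended in 50 mM NaPO4, pH 7.0. Cells at 10^8 to 5 × 10^8 CFU/ml were exposed to β-lactam for 10 min at 37°C, alongside a reference without drug. They were then labeled with 10 μg/ml Bocillin FL for 15 min at 37°C. Proteins were resolved by SDS-PAGE and fluorescence read at 520 nm. IC50 was taken as 50% inhibition of Bocillin FL binding, from 2 experiments.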

[3] = Binding affinity to penicillin-resistant Streptococcus pneumoniae 2527 PBP1B by competitive binding assay; procedure, shortened: as §2
[4] = target: T2, Penicillin-binding protein 2x (Streptococcus pneumoniae serotype 4 (strain ATCC BAA-334 / TIGR4), UniProt P14677); assay: Binding affinity to penicillin-resistant Streptococcus pneumoniae 24 PBP2X by competitive binding assay; procedure, shortened: as §2
[5] = target: T2, Penicillin-binding protein 2x; assay: Binding affinity to penicillin-resistant Streptococcus pneumoniae 3413 PBP2X by competitive binding assay; procedure, shortened: as §2
[6] = target: T2, Penicillin-binding protein 2x; assay: Binding affinity to penicillin-resistant Streptococcus pneumoniae 2527 PBP2X by competitive binding assay; procedure, shortened: as §2
[7] = Binding affinity to penicillin-resistant Streptococcus pneumoniae 2527 PBP2A by competitive binding assay; procedure, shortened: as §2
[8] = target: T3, Penicillin-binding protein 2B (Streptococcus pneumoniae serotype 4 (strain ATCC BAA-334 / TIGR4), UniProt P0A3M5); assay: Binding affinity to against penicillin-susceptible Streptococcus pneumoniae 1076 PBP2B by competitive binding assay; procedure, shortened: as §1
T3 sequence (P0A3M5 whole entry): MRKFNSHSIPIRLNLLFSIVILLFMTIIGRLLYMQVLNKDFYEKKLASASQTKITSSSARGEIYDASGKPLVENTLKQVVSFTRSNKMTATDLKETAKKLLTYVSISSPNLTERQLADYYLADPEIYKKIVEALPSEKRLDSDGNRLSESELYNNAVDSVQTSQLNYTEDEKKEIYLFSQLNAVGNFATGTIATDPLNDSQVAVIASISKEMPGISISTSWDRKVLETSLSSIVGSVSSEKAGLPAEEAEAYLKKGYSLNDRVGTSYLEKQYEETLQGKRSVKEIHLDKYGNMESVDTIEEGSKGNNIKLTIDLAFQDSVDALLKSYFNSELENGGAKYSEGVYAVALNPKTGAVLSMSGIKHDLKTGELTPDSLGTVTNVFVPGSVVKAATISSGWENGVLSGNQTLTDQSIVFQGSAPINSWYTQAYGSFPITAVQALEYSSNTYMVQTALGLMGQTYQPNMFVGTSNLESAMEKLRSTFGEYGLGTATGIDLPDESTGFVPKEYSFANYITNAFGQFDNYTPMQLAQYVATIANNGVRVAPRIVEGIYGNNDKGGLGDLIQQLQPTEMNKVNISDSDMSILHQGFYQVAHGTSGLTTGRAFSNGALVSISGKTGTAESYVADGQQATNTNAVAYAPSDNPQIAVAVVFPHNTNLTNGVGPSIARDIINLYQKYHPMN

[9] = target: T3, Penicillin-binding protein 2B; assay: Binding affinity to penicillin-resistant Streptococcus pneumoniae 24 PBP2B by competitive binding assay; procedure, shortened: as §2
[10] = target: T3, Penicillin-binding protein 2B; assay: Binding affinity to penicillin-resistant Streptococcus pneumoniae 2527 PBP2B by competitive binding assay; procedure, shortened: as §2
[11] = Binding affinity to penicillin-resistant Streptococcus pneumoniae 3413 PBP3 by competitive binding assay; procedure, shortened: as §2
[12] = Binding affinity to penicillin-resistant Streptococcus pneumoniae 2527 PBP3 by competitive binding assay; procedure, shortened: as §2

T2 sequence (P14677 whole entry, looked up): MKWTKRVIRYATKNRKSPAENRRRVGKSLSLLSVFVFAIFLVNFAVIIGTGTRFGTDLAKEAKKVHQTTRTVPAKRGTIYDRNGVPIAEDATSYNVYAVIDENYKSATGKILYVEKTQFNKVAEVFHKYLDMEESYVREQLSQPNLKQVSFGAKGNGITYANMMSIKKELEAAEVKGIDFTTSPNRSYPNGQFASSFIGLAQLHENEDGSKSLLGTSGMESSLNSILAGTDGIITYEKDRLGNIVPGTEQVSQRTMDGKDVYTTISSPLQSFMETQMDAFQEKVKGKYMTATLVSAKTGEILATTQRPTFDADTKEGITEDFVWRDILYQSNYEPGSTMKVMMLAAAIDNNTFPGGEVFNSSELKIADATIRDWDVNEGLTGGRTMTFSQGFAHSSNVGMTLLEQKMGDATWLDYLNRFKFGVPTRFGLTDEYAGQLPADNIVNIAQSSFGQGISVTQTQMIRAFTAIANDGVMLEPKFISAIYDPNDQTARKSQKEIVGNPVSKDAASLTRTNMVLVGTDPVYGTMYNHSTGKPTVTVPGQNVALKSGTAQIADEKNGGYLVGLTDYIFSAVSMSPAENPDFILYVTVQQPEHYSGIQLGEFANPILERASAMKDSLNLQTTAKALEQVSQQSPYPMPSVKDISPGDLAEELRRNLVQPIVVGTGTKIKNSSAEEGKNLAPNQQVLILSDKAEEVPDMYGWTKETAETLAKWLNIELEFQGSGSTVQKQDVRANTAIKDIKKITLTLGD

Row | Structure (SMILES) | pIC50 [1] | pIC50 [2] | IC50 [3] | pIC50 [4] | pIC50 [5] | pIC50 [6] | IC50 [7] | pIC50 [8] | pIC50 [9] | pIC50 [10] | IC50 [11] | IC50 [12]
1 | CO/N=C(\C(=O)N[C@@H]1C(=O)N2C(C(=O)O)=C(COC(C)=O)CS[C@H]12)c1csc(N)n1 [CEFOTAXIME] | 6.56 | 6.26 | 0.25 mg/L (≈ 0.549 µM) | 5.66 | 5.06 | 6.66 | 0.25 mg/L (≈ 0.549 µM) | < 4.15 | 4.45 | 5.06 | 0.1 mg/L (≈ 0.22 µM) | 0.1 mg/L (≈ 0.22 µM)
2 | CO/N=C(\C(=O)N[C@@H]1C(=O)N2C(C(=O)O)=C(CSc3nc(=O)c(O)nn3C)CS[C@H]12)c1csc(N)n1 [CEFTRIAXONE] | 6.35 | 6.35 | 0.125 mg/L (≈ 0.225 µM) | 5.74 | 5.14 | 6.74 | 0.25 mg/L (≈ 0.451 µM) | < 4.24 | 4.54 | 5.14 | 0.25 mg/L (≈ 0.451 µM) | 0.25 mg/L (≈ 0.451 µM)
